# Beta2AR agonist: human beta-2 adrenergic receptor agonism by FAP; response, % (test concentration not listed); P07550; Am2.2-beta2AR cells, FAP receptor internalization, flow cytometry; hit rate 0.43% among 340,000;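 active means response above a set limit, near 3 SD of response in nonfluorescent compounds, cut at about 42% in these data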
# UPR CHOP act: apoptotic UPR (CHOP) activation; CHO-CHOP luciferase reporter, luminescence; percent of tunicamycin response over DMSO baseline; activation, % at 10 µM; hit rate 0.34% among 330,000; AID 449763;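 active means at 10 µM dose, activation of 40% or more, normalized to positive control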
#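 System: CHO-CHOP luciferase reporter cell line; amount: 500 cells/well; buffer or medium: F12 medium containing 10% fetal bovine serum; incubation: 6 h compound exposure at 37 °C after overnight seeding; measured by: luciferase luminescence after 10 min with Steady-Glo reagent; evaluation: % reporter activation, DMSO baseline versus tunicamycin full activation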
# UPR XBP1 act: adaptive UPR (XBP1) activation | CHO-XBP1 luciferase reporter, IRE1-XBP1 UPR activation, luminescence; percent of tunicamycin response, DMSO as zero | activation, % at 20 µM | hit rate 0.33% among 330,000 | AID 463104;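 active means versus positive control, 20 µM dose yields 30% or more activation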
#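 Material: CHO cell line with stable XBP1 luciferase reporter; buffer or medium: F12 medium containing 10% fetal bovine serum; compound: single point, 20 µM final compound, 1% DMSO; incubation: 6 h treatment, 37 °C; measured by: glow luminescence from Steady-Glo reagent; evaluation: activation, % of tunicamycin; control set: tunicamycin high, DMSO low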
# Dynein cargo inh: dynein cargo transport inhibition. 3617.4 mouse cells, GR-EGFP nuclear translocation imaging; test concentration mostly 20 µM; stimulated with dexamethasone, 1 µM; hits give low values. z-score, hits read low. hit rate 0.47% among 220,000;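 active means plate z-score of nuclear minus cytoplasmic receptor signal below a set negative limit, without overly bright fluorescence or cell loss, cut at about -3.5 in these data, passing the limit was not always enough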;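 further: z-score of nuclear minus cytoplasmic ring GR-EGFP intensity difference per well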
#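 medium = tetracycline-free induction medium containing charcoal-stripped FBS | also added = 1.0 µM final dexamethasone stimulus | schedule = 48 h induction, 1 h compound, 30 min dex at 37 °C | technique = fixed, Hoechst-stained cells imaged at 10x for EGFP | measure = GR-EGFP nuclear translocation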
# MDM2 E3 inh: blocks human Mdm2 ubiquitin ligase activity; AID 1230; hit rate 0.11% among 210,000; cell-based MDM2 ubiquitination luciferase reporter, 2 h; 0 = plate control, 100 = twice control, blank-subtracted; signal enhancement, % at 5 µM; Q00987;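 active means signal enhancement of 30% or more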;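 further: luminescence tracks abundance of the self-degrading MDM2-luciferase fusion protein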
#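 system = mammalian cells stably expressing self-ubiquitinating, self-degrading MDM2 E3–luciferase fusion | quantity = 2000 cells per well seeded | incubation = 4 h cell settling then 2 h compound exposure, 37 °C | signal = SteadyLite luminescence, 15 min reagent step | benchmarks = plate control and blank wells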
# Mdm2 MdmX PPI: human Mdm2/MdmX binding inhibition; SaOS-2 split-luciferase Mdm2/MdmX complementation, luminescence; inhibition, % at 8 µM; hit rate 3% among 330,000; O15151+Q00987;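 active means inhibition of at least 50% at 8 µM in the primary screen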
# Target sequence (O15151 whole entry, looked up): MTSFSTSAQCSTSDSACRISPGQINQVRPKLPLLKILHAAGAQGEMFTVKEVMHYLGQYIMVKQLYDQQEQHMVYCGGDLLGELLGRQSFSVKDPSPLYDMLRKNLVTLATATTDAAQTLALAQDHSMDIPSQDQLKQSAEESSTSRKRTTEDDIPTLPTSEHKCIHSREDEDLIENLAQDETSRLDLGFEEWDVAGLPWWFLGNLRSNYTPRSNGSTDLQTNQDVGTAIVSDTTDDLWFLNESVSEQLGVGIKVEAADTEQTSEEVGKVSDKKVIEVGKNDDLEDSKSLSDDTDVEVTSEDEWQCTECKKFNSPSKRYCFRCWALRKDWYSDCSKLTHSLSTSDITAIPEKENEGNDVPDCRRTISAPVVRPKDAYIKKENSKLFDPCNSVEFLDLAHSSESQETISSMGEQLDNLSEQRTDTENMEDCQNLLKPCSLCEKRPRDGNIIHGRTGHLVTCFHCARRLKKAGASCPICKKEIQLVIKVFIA
# Target sequence (Q00987 whole entry, looked up): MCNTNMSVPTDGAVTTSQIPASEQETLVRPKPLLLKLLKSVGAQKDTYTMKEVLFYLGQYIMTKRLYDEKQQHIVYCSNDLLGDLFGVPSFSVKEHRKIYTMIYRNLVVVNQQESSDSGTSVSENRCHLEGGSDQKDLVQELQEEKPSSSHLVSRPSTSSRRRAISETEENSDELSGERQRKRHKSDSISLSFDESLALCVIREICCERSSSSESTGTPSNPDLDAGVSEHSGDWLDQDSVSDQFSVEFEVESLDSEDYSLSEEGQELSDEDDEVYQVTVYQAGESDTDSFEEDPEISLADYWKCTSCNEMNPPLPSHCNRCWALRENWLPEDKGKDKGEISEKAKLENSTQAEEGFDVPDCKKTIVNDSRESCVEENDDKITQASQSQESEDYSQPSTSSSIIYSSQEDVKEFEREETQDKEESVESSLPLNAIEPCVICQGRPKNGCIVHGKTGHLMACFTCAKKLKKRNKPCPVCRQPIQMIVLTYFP
# Mdm2-MdmX conf: confirmation of human Mdm2/MdmX interaction inhibitors. inhibition, % at 8 µM. hit rate 55% among 10,000. Mdm2-MdmX binding, luminescent assay. AID 489028. shares compounds with Mdm2 MdmX PPI; in the data active means inhibition above about 40%
# Full FLuc ctr: full-length luciferase inhibition in Mdm2/MdmX counter-screen | shares compounds with Mdm2 MdmX PPI | hit rate 77% among 6,200 | inhibition, % at 8 µM | AID 504607 | SaOS-2 full-length luciferase counterscreen, luminescence;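 active means mean inhibition at 8 µM reaching about 37%, which flags the compound as non-specific, limit read from the data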;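 further: p53-null SaOS-2 cells with luciferase driven by a doxycycline-inducible promoter; compound on cells about two nights before reading with doxycycline added after day one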
# Hits are given with their value; i = inactive; nt = not tested or not shown. Only some compounds are listed: those with a hit (about 3.7% of all), similar ones and a draw of the others.
SMILES,Beta2AR agonist,UPR CHOP act,UPR XBP1 act,Dynein cargo inh,MDM2 E3 inh,Mdm2 MdmX PPI,Mdm2-MdmX conf,Full FLuc ctr
O=C(Nc1ccc(N2CCOCC2)cc1N1CCOCC1)c1ccc(Br)cc1,i,i,i,nt,nt,i,nt,nt
O=C(OCC(=O)N1CCN(C(=O)c2ccco2)CC1)c1cc(-c2ccc(Cl)c(Cl)c2Cl)nc2ccccc12,i,i,i,i,i,57.1,i,nt
COc1ccc(NS(=O)(=O)c2cccc(NC(=O)c3ccc(S(=O)(=O)N4CCCCCC4)cc3)c2)cc1,i,i,i,i,i,53,i,nt
COc1ccc(OC)c(NC(=S)NC(=O)c2ccc(Br)o2)c1,i,i,i,nt,nt,i,nt,nt
CCN(CC)CCNc1ncnc2c1[nH]c1ccc(OC)cc12,nt,i,i,i,i,i,nt,nt
Nc1cc2c3c(cccc3c1)C(=O)N(CCN1CCCC1)C2=O,i,nt,nt,i,i,nt,nt,nt
COc1ccc2oc(C(=O)OC(C)C(=O)N3C(C)CCCC3C)c(C)c2c1 (stereo unspecified),i,i,i,nt,nt,i,nt,nt
N#CC1=C(c2ccccc2)/C(=C/c2ccccc2)OC1=O,i,i,i,i,i,100.3,75.4,49.2
Cc1ccc(F)cc1NC(=O)CSc1nc(Nc2ccccc2)nc(N2CCOCC2)n1,i,i,i,nt,nt,74,i,nt
CC1(C)CC[C@]2(C(=O)O)[C@H](O)C[C@]3(C)C(=CCC4[C@@]5(C)C[C@H](O)[C@H](O)[C@@](C)(CO)C5CC[C@]43C)[C@@H]2C1 (stereo partly specified),i,i,i,nt,nt,i,nt,nt
O=C(Nc1cccc(Cl)c1N1CCCCC1)c1ccc2c(c1)OCCO2,i,i,i,i,i,i,nt,nt
CC/C(=N/Nc1ccccc1Cl)c1cnnc(-c2ccccc2)n1,i,i,i,i,i,i,nt,nt
COc1cccc2cc(-c3cc(=O)oc4cc(C)c(OCC(C)=O)cc34)oc12,i,i,i,nt,nt,54.5,i,nt
COc1ccc(C(=O)Cn2c(=N)n(C)c3ccccc32)cc1,i,i,i,i,i,i,nt,nt
Cn1c(CNC(=O)CCNC(=O)c2cccc(Cl)c2)cc(=O)n(C)c1=O,i,i,i,nt,nt,i,nt,nt
CCN1/C(=C/C=C/c2sc3ccccc3[n+]2CC)Sc2ccccc21,i,i,i,nt,nt,96,85,i
CC(C)(C)n1nc(Cc2cccc3ccccc23)c2c(N)ncnc21,i,i,i,nt,nt,54.2,i,nt
O=[N+]([O-])c1cc2cccnc2c2ncccc12,nt,i,i,i,i,i,nt,nt
CCn1c(SCC(=O)Nc2ccc(N3CCOCC3)cc2)nnc1-c1ccco1,i,i,i,nt,nt,i,nt,nt
COc1ccc(-c2nc3ccc(C)cn3c2NCc2ccccc2)cc1SC1CCCCC1,i,i,i,nt,nt,53,i,nt
CCOC(=O)c1ccc(NC(=O)CN2CCN(C(=O)C3CCCO3)CC2)cc1 (stereo unspecified),i,i,i,nt,nt,i,nt,nt
COc1cccc(N2CCN(c3ncnc4c3[nH]c3ccccc34)CC2C)c1 (stereo unspecified),nt,i,i,i,i,100,98,i
O=C(Nc1cnccn1)Nc1cccc(Cl)c1Cl,i,i,i,i,i,76.7,68.0,104.8
CCC(=O)Nc1cc2nn(-c3ccc(C)cc3)nc2cc1C,i,i,i,i,i,67,67,146
CCC(C)Sc1ccc(-c2nc3ccc(C)cn3c2NCc2ccccc2)cc1OC (stereo unspecified),i,i,i,nt,nt,97,57,39
SMILES,Beta2AR agonist,UPR CHOP act,UPR XBP1 act,Dynein cargo inh,MDM2 E3 inh,Mdm2 MdmX PPI,Mdm2-MdmX conf,Full FLuc ctr
Cc1cc2nc(-c3ccc(SCC(=O)NC(C)C)nc3)[nH]c2cc1C,nt,i,i,i,i,i,nt,nt
CN(C)CCNc1ccc(-c2nn(C)c(=O)c3ccccc23)cc1[N+](=O)[O-],i,i,i,i,i,53,i,78
O=C(COC(=O)c1cc(=O)[nH]c2ccccc12)Nc1ccccc1F,i,i,i,nt,nt,i,nt,nt
COc1ccc(/C=C2\SC(=S)N(CCC(=O)N3CCCCC3)C2=O)cc1,i,i,i,nt,nt,64,46,90
CC1CCCC(NC(=O)CSc2n[nH]c(=O)n2Cc2ccccc2)C1C (stereo unspecified),nt,i,i,nt,nt,i,nt,nt
CC(=O)c1ccc(NC(=O)CSc2nc3nn(-c4ccccc4)c(=O)c-3c3n2CCCCC3)cc1,i,nt,nt,nt,nt,nt,nt,nt
N#CCC(=O)N/N=C/c1ccc(Cl)cc1,i,i,i,i,i,i,nt,nt
Cc1ccc(NC(=O)c2cc3c(=O)oc4ccc(C)cc4c3s2)nc1,nt,i,i,i,i,75,i,nt
CCC1CCCCN1CCCNC(=O)c1cc2c(=O)oc3ccc(C)cc3c2s1 (stereo unspecified),i,i,i,nt,nt,54,i,nt
CCS(=O)(=O)c1ccc(N=Nc2ccc(O)c3ncccc23)c(OC)c1,i,i,i,i,i,75,69,i
CCOC(=O)C(Cc1ccccc1)NC(=O)Cn1nnc(-c2ccc(SC)cc2)n1 (stereo unspecified),i,i,i,i,i,i,nt,nt
Clc1nc(-c2ccccn2)nc2scc(-c3ccccc3)c12,i,i,i,i,i,57.3,i,nt
C[C@@H]1CN([C@@H](C)CO)C(=O)Cc2cc(NS(=O)(=O)c3ccccc3)ccc2O[C@H]1CN(C)Cc1ccncc1,i,i,i,nt,nt,i,nt,nt
CCOc1ccccc1N1CCN(Cc2cccc(OC)c2O)CC1,i,i,i,i,i,i,nt,nt
O=C(Nc1ccc(Oc2ccc(NC(=O)Nc3ccc([N+](=O)[O-])cc3)cc2)cc1)Nc1ccc([N+](=O)[O-])cc1,i,i,i,i,i,95.2,66.4,76.0
CCOC(=O)c1ccc(NC(=S)N(CCN(C)C)Cc2cccs2)cc1,i,i,i,i,i,76,46,61
COC(=O)c1sccc1N/N=C/c1cccc(OC)c1O,i,i,i,i,i,i,nt,nt
C#CCN1C=C(C(=O)OCC)C(C)N(Cc2ccccc2I)S1(=O)=O (stereo unspecified),i,i,i,nt,nt,55,49,51
Cc1cccc(SC2CCN(C(=O)C3CCC(=O)N(C4CC4)C3)CC2)c1 (stereo unspecified),i,i,i,nt,nt,i,nt,nt
Cc1cccc(N2CCN(C(=O)C3CCC(=O)N(Cc4ccccc4F)C3)CC2)c1C (stereo unspecified),i,i,i,nt,nt,i,nt,nt
COc1ccc(CN2C(=O)COc3ccccc32)cc1,i,i,i,nt,nt,i,nt,nt
CC(C)C(NC(=O)/C=C/c1cccc([N+](=O)[O-])c1)C(C)C,i,i,i,i,i,i,nt,nt
CC(C)Cn1c(N)c(C(=O)COC(=O)c2cc(C(F)(F)F)nc3c(C(F)(F)F)cccc23)c(=O)n(C)c1=O,nt,i,i,i,nt,88,i,nt
Cc1sc2nc(-c3ccccn3)[nH]c(=O)c2c1-c1ccccc1,i,i,i,i,i,57.1,i,nt

# Bioassay records: PubChem BioAssay, several laboratories
